# Measurements as given in ChEMBL document CHEMBL1914398, “Synthesis and evaluation of novel N-fluoropyridyl derivatives of tropane as potential PET imaging agents for the dopamine transporter” (Bioorg Med Chem Lett, 2011).
# What was measured:
# [1] = Selectivity ratio of Ki for SERT to Ki for DAT
# [2] = target: Sodium-dependent dopamine transporter (Homo sapiens, UniProt Q01959); assay: Displacement of [125I]-IPT from DAT transfected in pig LLC-PK1 cells by radioligand competition binding assay; format: cell-based
# [3] = Selectivity ratio of Ki for NET to Ki for DAT
# [4] = target: Sodium-dependent serotonin transporter (Homo sapiens, UniProt P31645); assay: Displacement of [125I]-IDAM from SERT transfected in pig LLC-PK1 cells by radioligand competition binding assay; format: cell-based
# [5] = target: Sodium-dependent noradrenaline transporter (Homo sapiens, UniProt P23975); assay: Displacement of [125I]-INXT from NET transfected in pig LLC-PK1 cells by radioligand competition binding assay; format: cell-based
# Hypothalamus [6] = assay: Drug uptake in Sprague-Dawley rat hypothalamus at 25 uCi, iv after 2 mins by gamma counter; format: ADME, organism-based; settings: in vivo
# How it was run: (§1)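 Normal male Sprague-Dawley rats were given 25 µCi of the 18F-tracer via the femoral vein. Rats (n = 5 per time point) were sacrificed at 2, 60, 120 or 180 min post-injection. Brain regions were dissected and weighed, and radioactivity was gamma-counted. Values are %ID/g, calculated against diluted aliquots of the injected dose, as mean ± S.D.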
# Hippocampus [7] = assay: Drug uptake in Sprague-Dawley rat hippocampus at 25 uCi, iv after 180 mins by gamma counter; format: ADME, organism-based; settings: in vivo, 3 h; how it was run: as §1
# Nucleic Acid [8] = assay: Ratio of drug uptake in cortex to cerebellum in Sprague-Dawley rat at 25 uCi, iv after 2 mins; format: ADME, organism-based; settings: in vivo
# How it was run: (§2)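 Region-to-cerebellum uptake ratios were calculated from %ID/g values (n = 5 rats per time point). These came from normal male Sprague-Dawley rats given 25 µCi of the 18F-tracer through the femoral vein and dissected at 2, 60, 120 or 180 min. Tissue was gamma-counted, and cerebellum served as the non-target background region.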
# Striatum [9] = assay: Drug uptake in Sprague-Dawley rat striatum at 25 uCi, iv after 120 mins by gamma counter; format: ADME, organism-based; settings: in vivo, 2 h; how it was run: as §1
# Striatum [10] = assay: Drug uptake in Sprague-Dawley rat striatum at 25 uCi, iv after 60 mins by gamma counter; format: ADME, organism-based; settings: in vivo, 1 h; how it was run: as §1
# Cortex [11] = assay: Drug uptake in Sprague-Dawley rat cortex at 25 uCi, iv after 2 mins by gamma counter; format: ADME, organism-based; settings: in vivo; how it was run: as §1
# Nucleic Acid [12] = assay: Ratio of drug uptake in striatum to cerebellum in Sprague-Dawley rat at 25 uCi, iv after 180 mins; format: ADME, organism-based; settings: in vivo, 3 h; how it was run: as §2
# Hippocampus [13] = assay: Drug uptake in Sprague-Dawley rat hippocampus at 25 uCi, iv after 120 mins by gamma counter; format: ADME, organism-based; settings: in vivo, 2 h; how it was run: as §1
# Brain [14] = assay: Drug uptake in Sprague-Dawley rat brain at 25 uCi, iv after 120 mins by gamma counter; format: ADME, organism-based; settings: in vivo, 2 h; how it was run: as §1
# Nucleic Acid [15] = assay: Ratio of drug uptake in hypothalamus to cerebellum in Sprague-Dawley rat at 25 uCi, iv after 120 mins; format: ADME, organism-based; settings: in vivo, 2 h; how it was run: as §2
# Nucleic Acid [16] = assay: Ratio of drug uptake in hippocampus to cerebellum in Sprague-Dawley rat at 25 uCi, iv after 60 mins; format: ADME, organism-based; settings: in vivo, 1 h; how it was run: as §2
# Nucleic Acid [17] = assay: Ratio of drug uptake in hippocampus to cerebellum in Sprague-Dawley rat at 25 uCi, iv after 180 mins; format: ADME, organism-based; settings: in vivo, 3 h; how it was run: as §2
# Hippocampus [18] = assay: Drug uptake in Sprague-Dawley rat hippocampus at 25 uCi, iv after 2 mins by gamma counter; format: ADME, organism-based; settings: in vivo; how it was run: as §1
# Cortex [19] = assay: Drug uptake in Sprague-Dawley rat cortex at 25 uCi, iv after 120 mins by gamma counter; format: ADME, organism-based; settings: in vivo, 2 h; how it was run: as §1
# Nucleic Acid [20] = assay: Ratio of drug uptake in hypothalamus to cerebellum in Sprague-Dawley rat at 25 uCi, iv after 180 mins; format: ADME, organism-based; settings: in vivo, 3 h; how it was run: as §2
# Nucleic Acid [21] = assay: Ratio of drug uptake in striatum to cerebellum in Sprague-Dawley rat at 25 uCi, iv after 120 mins; format: ADME, organism-based; settings: in vivo, 2 h; how it was run: as §2
# [22] = Lipophilicity, log P of the compound; format: physicochemical; settings: octanol/water
# [23] = Drug uptake in Sprague-Dawley rat caudate at 2.5 mCi, iv after 60 mins post injection measured by autoradiographic technique; format: ADME, organism-based, Caudate nucleus; settings: in vivo, 1 h
# How it was run: (§3)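 For ex vivo autoradiography, normal Sprague-Dawley rats received 2.5 mCi of the 18F-tracer intravenously and were sacrificed at 60 min post-injection. Brains were removed immediately, frozen and sectioned. Dried sections were exposed to film overnight in an autoradiographic cassette to map regional radioactivity.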
# Nucleic Acid [24] = assay: Ratio of drug uptake in cortex to cerebellum in Sprague-Dawley rat at 25 uCi, iv after 120 mins; format: ADME, organism-based; settings: in vivo, 2 h; how it was run: as §2
# Striatum [25] = assay: Drug uptake in Sprague-Dawley rat striatum at 2.5 mCi, iv after 60 mins post injection measured by autoradiographic technique; format: ADME, organism-based; settings: in vivo, 1 h; how it was run: as §3
# Cortex [26] = assay: Drug uptake in Sprague-Dawley rat cortex at 25 uCi, iv after 60 mins by gamma counter; format: ADME, organism-based; settings: in vivo, 1 h; how it was run: as §1
# Striatum [27] = assay: Drug uptake in Sprague-Dawley rat striatum at 25 uCi, iv after 180 mins by gamma counter; format: ADME, organism-based; settings: in vivo, 3 h; how it was run: as §1
# Cortex [28] = assay: Drug uptake in Sprague-Dawley rat cortex at 25 uCi, iv after 180 mins by gamma counter; format: ADME, organism-based; settings: in vivo, 3 h; how it was run: as §1
# Hypothalamus [29] = assay: Drug uptake in Sprague-Dawley rat hypothalamus at 25 uCi, iv after 60 mins by gamma counter; format: ADME, organism-based; settings: in vivo, 1 h; how it was run: as §1
# Cerebellum [30] = assay: Drug uptake in Sprague-Dawley rat cerebellum at 25 uCi, iv after 60 mins by gamma counter; format: ADME, organism-based; settings: in vivo, 1 h; how it was run: as §1
# Hippocampus [31] = assay: Drug uptake in Sprague-Dawley rat hippocampus at 25 uCi, iv after 60 mins by gamma counter; format: ADME, organism-based; settings: in vivo, 1 h; how it was run: as §1
# Brain [32] = assay: Drug uptake in Sprague-Dawley rat brain at 25 uCi, iv after 180 mins by gamma counter; format: ADME, organism-based; settings: in vivo, 3 h; how it was run: as §1
# Nucleic Acid [33] = assay: Ratio of drug uptake in cortex to cerebellum in Sprague-Dawley rat at 25 uCi, iv after 180 mins; format: ADME, organism-based; settings: in vivo, 3 h; how it was run: as §2
# Nucleic Acid [34] = assay: Ratio of drug uptake in striatum to cerebellum in Sprague-Dawley rat at 25 uCi, iv after 2 mins; format: ADME, organism-based; settings: in vivo; how it was run: as §2
# Nucleic Acid [35] = assay: Ratio of drug uptake in hypothalamus to cerebellum in Sprague-Dawley rat at 25 uCi, iv after 2 mins; format: ADME, organism-based; settings: in vivo; how it was run: as §2
# Brain [36] = assay: Drug uptake in Sprague-Dawley rat brain at 25 uCi, iv after 2 mins by gamma counter; format: ADME, organism-based; settings: in vivo; how it was run: as §1
# Nucleic Acid [37] = assay: Ratio of drug uptake in hippocampus to cerebellum in Sprague-Dawley rat at 25 uCi, iv after 120 mins; format: ADME, organism-based; settings: in vivo, 2 h; how it was run: as §2
# [38] = Drug uptake in Sprague-Dawley rat putamen at 2.5 mCi, iv after 60 mins post injection measured by autoradiographic technique; format: ADME, organism-based; settings: in vivo, 1 h; how it was run: as §3
# Hypothalamus [39] = assay: Drug uptake in Sprague-Dawley rat hypothalamus at 25 uCi, iv after 120 mins by gamma counter; format: ADME, organism-based; settings: in vivo, 2 h; how it was run: as §1
# Cerebellum [40] = assay: Drug uptake in Sprague-Dawley rat cerebellum at 25 uCi, iv after 180 mins by gamma counter; format: ADME, organism-based; settings: in vivo, 3 h; how it was run: as §1
# Cortex [41] = assay: Drug uptake in Sprague-Dawley rat cortex at 2.5 mCi, iv after 60 mins post injection measured by autoradiographic technique; format: ADME, organism-based; settings: in vivo, 1 h; how it was run: as §3
# Cerebellum [42] = assay: Drug uptake in Sprague-Dawley rat cerebellum at 25 uCi, iv after 120 mins by gamma counter; format: ADME, organism-based; settings: in vivo, 2 h; how it was run: as §1
# Nucleic Acid [43] = assay: Ratio of drug uptake in hippocampus to cerebellum in Sprague-Dawley rat at 25 uCi, iv after 2 mins; format: ADME, organism-based; settings: in vivo; how it was run: as §2
# Brain [44] = assay: Drug uptake in Sprague-Dawley rat brain at 25 uCi, iv after 60 mins by gamma counter; format: ADME, organism-based; settings: in vivo, 1 h; how it was run: as §1
# Nucleic Acid [45] = assay: Ratio of drug uptake in striatum to cerebellum in Sprague-Dawley rat at 25 uCi, iv after 60 mins; format: ADME, organism-based; settings: in vivo, 1 h; how it was run: as §2
# Cerebellum [46] = assay: Drug uptake in Sprague-Dawley rat cerebellum at 25 uCi, iv after 2 mins by gamma counter; format: ADME, organism-based; settings: in vivo; how it was run: as §1
# Striatum [47] = assay: Drug uptake in Sprague-Dawley rat striatum at 25 uCi, iv after 2 mins by gamma counter; format: ADME, organism-based; settings: in vivo; how it was run: as §1
# Nucleic Acid [48] = assay: Ratio of drug uptake in cortex to cerebellum in Sprague-Dawley rat at 25 uCi, iv after 60 mins; format: ADME, organism-based; settings: in vivo, 1 h; how it was run: as §2
# Hypothalamus [49] = assay: Drug uptake in Sprague-Dawley rat hypothalamus at 25 uCi, iv after 180 mins by gamma counter; format: ADME, organism-based; settings: in vivo, 3 h; how it was run: as §1
# Nucleic Acid [50] = assay: Ratio of drug uptake in hypothalamus to cerebellum in Sprague-Dawley rat at 25 uCi, iv after 60 mins; format: ADME, organism-based; settings: in vivo, 1 h; how it was run: as §2
# Chain of Sodium-dependent noradrenaline transporter (P23975 whole entry): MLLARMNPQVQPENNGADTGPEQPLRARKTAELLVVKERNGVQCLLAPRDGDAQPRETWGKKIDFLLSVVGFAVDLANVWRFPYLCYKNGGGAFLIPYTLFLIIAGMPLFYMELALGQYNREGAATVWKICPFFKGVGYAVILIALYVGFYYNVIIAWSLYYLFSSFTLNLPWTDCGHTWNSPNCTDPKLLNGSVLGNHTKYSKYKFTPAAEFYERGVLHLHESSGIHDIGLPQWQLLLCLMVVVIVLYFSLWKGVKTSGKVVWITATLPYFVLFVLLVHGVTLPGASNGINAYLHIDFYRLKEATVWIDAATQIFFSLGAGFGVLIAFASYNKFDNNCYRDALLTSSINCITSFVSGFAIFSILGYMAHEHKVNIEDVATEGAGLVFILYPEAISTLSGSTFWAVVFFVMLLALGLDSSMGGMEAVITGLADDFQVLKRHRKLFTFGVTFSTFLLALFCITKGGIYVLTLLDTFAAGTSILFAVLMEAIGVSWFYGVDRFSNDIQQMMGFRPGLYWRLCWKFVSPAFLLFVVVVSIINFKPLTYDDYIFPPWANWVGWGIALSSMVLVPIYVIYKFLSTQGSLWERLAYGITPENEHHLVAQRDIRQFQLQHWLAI
# Chain of Sodium-dependent dopamine transporter (Q01959 whole entry): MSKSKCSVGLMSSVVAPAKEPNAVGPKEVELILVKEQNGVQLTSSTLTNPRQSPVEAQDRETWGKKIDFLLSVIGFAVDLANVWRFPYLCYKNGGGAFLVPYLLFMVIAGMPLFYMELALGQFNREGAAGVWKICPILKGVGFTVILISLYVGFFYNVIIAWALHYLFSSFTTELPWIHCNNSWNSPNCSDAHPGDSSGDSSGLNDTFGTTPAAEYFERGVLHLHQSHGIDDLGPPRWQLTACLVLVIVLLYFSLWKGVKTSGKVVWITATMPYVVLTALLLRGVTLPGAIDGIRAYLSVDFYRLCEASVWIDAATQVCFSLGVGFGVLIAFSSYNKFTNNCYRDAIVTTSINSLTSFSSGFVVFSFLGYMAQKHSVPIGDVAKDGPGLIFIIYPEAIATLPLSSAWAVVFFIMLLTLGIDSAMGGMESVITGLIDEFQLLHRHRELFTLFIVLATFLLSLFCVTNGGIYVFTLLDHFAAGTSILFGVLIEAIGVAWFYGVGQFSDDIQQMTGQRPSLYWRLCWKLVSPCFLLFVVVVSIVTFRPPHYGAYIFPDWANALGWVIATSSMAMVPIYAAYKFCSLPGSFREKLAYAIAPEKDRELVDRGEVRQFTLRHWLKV
# Chain of Sodium-dependent serotonin transporter (P31645 whole entry): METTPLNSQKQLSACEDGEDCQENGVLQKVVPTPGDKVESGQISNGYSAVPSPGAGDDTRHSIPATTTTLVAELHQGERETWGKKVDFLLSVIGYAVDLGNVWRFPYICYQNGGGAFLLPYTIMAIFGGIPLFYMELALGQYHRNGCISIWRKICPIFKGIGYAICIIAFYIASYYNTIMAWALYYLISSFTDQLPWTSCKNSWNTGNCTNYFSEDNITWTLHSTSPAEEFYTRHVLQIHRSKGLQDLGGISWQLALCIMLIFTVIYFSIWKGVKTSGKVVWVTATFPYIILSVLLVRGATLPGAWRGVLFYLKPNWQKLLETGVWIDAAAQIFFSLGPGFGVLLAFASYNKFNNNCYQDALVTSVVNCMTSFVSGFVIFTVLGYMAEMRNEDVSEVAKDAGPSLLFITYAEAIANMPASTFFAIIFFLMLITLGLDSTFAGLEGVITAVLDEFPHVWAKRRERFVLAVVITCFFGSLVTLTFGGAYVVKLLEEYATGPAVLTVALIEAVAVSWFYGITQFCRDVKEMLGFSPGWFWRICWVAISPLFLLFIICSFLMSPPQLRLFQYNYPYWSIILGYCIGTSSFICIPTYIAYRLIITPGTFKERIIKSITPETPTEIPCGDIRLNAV
compound,measurement,setting,value
CN1C2CCC1[C@@H](CNc1ccc(Br)nc1)[C@@H](c1ccc(Cl)cc1)C2 (stereo partly specified),Ratio Ki,[1],0.6
same,Ki,[2],17.9 nM
same,Ratio Ki,[3],2.7
same,Ki,[4],10.5 nM
same,Ki,[5],49.1 nM
CN1C2CCC1[C@@H](C(=O)Nc1ccnc(Br)c1)[C@@H](c1ccc(Cl)cc1)C2 (stereo partly specified),Ratio Ki,[1],125
same,Ki,[2],82.2 nM
same,Ratio Ki,[3],147
same,Ki,[4],10300 nM
same,Ki,[5],12100 nM
COC(=O)[C@@H]1C2CCC(C[C@@H]1c1ccc(Br)cc1)N2C (stereo partly specified),Ki,[2],3.5 nM
CN1C2CCC1[C@@H](C(=O)Nc1cccc(F)n1)[C@@H](c1ccc(Cl)cc1)C2 (stereo partly specified),Ratio Ki,[1],229
same,Ki,[2],127 nM
same,Ratio Ki,[3],133
same,Ki,[4],29100 nM
same,Ki,[5],16900 nM
CN1C2CCC1[C@@H](CNc1ccnc(Br)c1)[C@@H](c1ccc(Cl)cc1)C2 (stereo partly specified),Ratio Ki,[1],1.4
same,Ki,[2],7.9 nM
same,Ratio Ki,[3],3.5
same,Ki,[4],11 nM
same,Ki,[5],27.7 nM
CN1C2CCC1[C@@H](CN(C(=O)OC(C)(C)C)c1cccc([18F])n1)[C@@H](c1ccc(Cl)cc1)C2 (stereo partly specified),Drug uptake,Hypothalamus [6],0.4 % ID/g
same,Drug uptake,Hippocampus [7],0.05 % ID/g
same,Ratio,Nucleic Acid [8],0.91
same,Drug uptake,Striatum [9],0.12 % ID/g
same,Drug uptake,Striatum [10],0.47 % ID/g
same,Drug uptake,Cortex [11],0.45 % ID/g
same,Ratio,Nucleic Acid [12],3.14
same,Drug uptake,Hippocampus [13],0.08 % ID/g
same,Drug uptake,Brain [14],0.07 % ID/g
same,Ratio,Nucleic Acid [15],1.31
same,Ratio,Nucleic Acid [16],1.21
same,Ratio,Nucleic Acid [17],1.81
same,Drug uptake,Hippocampus [18],0.36 % ID/g
same,Drug uptake,Cortex [19],0.07 % ID/g
same,Ratio,Nucleic Acid [20],1.51
same,Ratio,Nucleic Acid [21],2.54
same,logP,[22],1.88
same,Drug uptake,[23],Active
same,Ratio,Nucleic Acid [24],1.4
same,Drug uptake,Striatum [25],Active
same,Drug uptake,Cortex [26],0.28 % ID/g
same,Drug uptake,Striatum [27],0.09 % ID/g
same,Drug uptake,Cortex [28],0.03 % ID/g
same,Drug uptake,Hypothalamus [29],0.29 % ID/g
same,Drug uptake,Cerebellum [30],0.23 % ID/g
same,Drug uptake,Hippocampus [31],0.28 % ID/g
same,Drug uptake,Brain [32],0.04 % ID/g
same,Ratio,Nucleic Acid [33],0.96
same,Ratio,Nucleic Acid [34],0.82
same,Ratio,Nucleic Acid [35],0.81
same,Drug uptake,Brain [36],0.4 % ID/g
same,Ratio,Nucleic Acid [37],1.61
same,Drug uptake,[38],Active
same,Drug uptake,Hypothalamus [39],0.06 % ID/g
same,Drug uptake,Cerebellum [40],0.03 % ID/g
same,Drug uptake,Cortex [41],Active
same,Drug uptake,Cerebellum [42],0.05 % ID/g
same,Ratio,Nucleic Acid [43],0.72
same,Drug uptake,Brain [44],0.26 % ID/g
same,Ratio,Nucleic Acid [45],2.02
same,Drug uptake,Cerebellum [46],0.49 % ID/g
same,Drug uptake,Striatum [47],0.4 % ID/g
same,Ratio,Nucleic Acid [48],1.21
same,Drug uptake,Hypothalamus [49],0.04 % ID/g
same,Ratio,Nucleic Acid [50],1.24
